Results reported in ChEMBL document CHEMBL1135810, “Water-soluble, core-modified porphyrins as novel, longer-wavelength-absorbing sensitizers for photodynamic therapy. II. Effects of core heteroatoms and meso-substituents on biological activity” (J Med Chem, 2002).

System: Colon 26
Test: Effective concentration required to give 50% cell kill with 4 J/cm**2 of light.(Dark and light induced toxicity towards murine colon carcinoma cell line(COLO-26 cells))
Assay type: functional, cell-based
Conditions: Mus musculus, Colon 26, light or radiation study
How it was run: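 Colo-26 mouse colon carcinoma cells grown in RPMI 1640 with 10% fetal calf serum at 37 °C, 5% CO2, plated at 5×10^3 cells/well the evening before. Cells were PBS-washed, then kept 24 h at 37 °C in the dark with graded sensitizer in HBSS, washed, and irradiated in PBS with filtered 590–800 nm light (methods state 570–800 nm) to 4 J cm-2. Dark controls were not irradiated. After 24 h in growth medium, MTT survival was read, and EC50 was taken from surviving fraction vs concentration.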

Going from `O=S(=O)(O)c1ccc(-c2c3nc(c(-c4ccc(F)cc4)c4ccc(s4)c(-c4ccc(F)cc4)c4nc(c(-c5ccc(S(=O)(=O)O)cc5)c5ccc2[se]5)C=C4)C=C3)cc1` to `O=S(=O)(O)c1ccc(-c2c3nc(c(-c4ccc(F)cc4)c4ccc([se]4)c(-c4ccc(F)cc4)c4nc(c(-c5ccc(S(=O)(=O)O)cc5)c5ccc2s5)C=C4)C=C3)cc1`, the EC50 falls from 2100 nM to 1200 nM (1.8-fold).

Going from `O=S(=O)(O)c1ccc(-c2c3nc(c(-c4ccc(F)cc4)c4ccc([se]4)c(-c4ccc(F)cc4)c4nc(c(-c5ccc(S(=O)(=O)O)cc5)c5ccc2[se]5)C=C4)C=C3)cc1` to `O=S(=O)(O)c1ccc(-c2c3nc(c(-c4ccc(S(=O)(=O)O)cc4)c4ccc([se]4)c(-c4ccc(S(=O)(=O)O)cc4)c4nc(c(-c5ccc(S(=O)(=O)O)cc5)c5ccc2[se]5)C=C4)C=C3)cc1`, the EC50 rises from 7900 nM to over 100000 nM. The first is the more potent here.

First: O=C(O)COc1ccc(-c2c3nc(c(-c4ccccc4)c4ccc(s4)c(-c4ccccc4)c4nc(c(-c5ccc(OCC(=O)O)cc5)c5ccc2s5)C=C4)C=C3)cc1
Second: O=C(O)COc1ccc(-c2c3nc(c(-c4ccc(F)cc4)c4ccc(s4)c(-c4ccc(F)cc4)c4nc(c(-c5ccc(OCC(=O)O)cc5)c5ccc2s5)C=C4)C=C3)cc1
The EC50 of the first is 2.9-fold lower: 150 nM for the first, 430 nM for the second.

`O=S(=O)(O)c1ccc(-c2c3nc(c(-c4ccc(F)cc4)c4ccc(s4)c(-c4ccc(F)cc4)c4nc(c(-c5ccc(S(=O)(=O)O)cc5)c5ccc2[nH]5)C=C4)C=C3)cc1` and `O=S(=O)(O)c1ccc(-c2c3nc(c(-c4ccc(F)cc4)c4ccc(s4)c(-c4ccc(F)cc4)c4nc(c(-c5ccc(S(=O)(=O)O)cc5)c5ccc2s5)C=C4)C=C3)cc1` are within 1.5-fold of each other in EC50: 2100 nM for the first, 1600 nM for the second.

Compared with `Cc1ccc(-c2c3nc(c(-c4ccc(S(=O)(=O)O)cc4)c4ccc(s4)c(-c4ccc(S(=O)(=O)O)cc4)c4nc(c(-c5ccc(C)cc5S(=O)(=O)O)c5ccc2s5)C=C4)C=C3)c(S(=O)(=O)O)c1`, `O=S(=O)(O)c1ccc(-c2c3nc(c(-c4ccc(S(=O)(=O)O)cc4)c4ccc(s4)c(-c4ccc(S(=O)(=O)O)cc4)c4nc(c(-c5ccc(S(=O)(=O)O)cc5)c5ccc2s5)C=C4)C=C3)cc1` is 2.5-fold higher in EC50: 12000 nM for the first, 30000 nM for the second. The first is the more potent here.

Going from `O=S(=O)(O)c1ccc(-c2c3nc(c(-c4ccc(C(F)(F)F)cc4)c4ccc(s4)c(-c4ccc(C(F)(F)F)cc4)c4nc(c(-c5ccc(S(=O)(=O)O)cc5)c5ccc2s5)C=C4)C=C3)cc1` to `CN(C)c1ccc(-c2c3nc(c(-c4ccc(S(=O)(=O)O)cc4)c4ccc(s4)c(-c4ccc(S(=O)(=O)O)cc4)c4nc(c(-c5ccc(N(C)C)cc5)c5ccc2s5)C=C4)C=C3)cc1`, the EC50 falls from over 100000 nM to 640 nM. The second is the more potent here.

`O=S(=O)(O)c1ccc(-c2c3nc(c(-c4ccc(S(=O)(=O)O)cc4)c4ccc([nH]4)c(-c4ccc(S(=O)(=O)O)cc4)c4ccc([nH]4)c(-c4ccc(S(=O)(=O)O)cc4)c4nc2C=C4)C=C3)cc1` and `O=S(=O)(O)c1ccc(-c2c3nc(c(-c4ccc(S(=O)(=O)O)cc4)c4ccc([nH]4)c(-c4ccc(S(=O)(=O)O)cc4)c4ccc(s4)c(-c4ccc(S(=O)(=O)O)cc4)c4nc2C=C4)C=C3)cc1` cannot be ordered by EC50: 125000 nM for the first, over 100000 nM for the second.
